The list is not random: actives were taken first. Their share in the collection is about 2.8%.
NPY2 pot ag – human NPY-Y2 potentiation or agonism, primary screen; cells expressing NPY-Y2, potentiator/agonist read-out; activation, % at 3.6 µM; hit rate 0.45% among 220,000; AID 1359; in the data active = activation above about 27%;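 also: cells stimulated with NPY near EC25 plus isoproterenol at EC100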
NPY Y2 blocker – NPY-Y2 (human) receptor antagonism. P49146. NPY-Y2 expressing cells, antagonist mode. inhibition, % at 2.7 µM. hit rate 0.99% among 140,000; in the data active = inhibition above about 17%
NPY-Y1 antag – antagonists of human neuropeptide Y receptor Y1; P25929; inhibition, % at 3.6 µM; HEK293-CNG Y1 cells, membrane potential fluorescence; NPY at EC95, then isoproterenol; hit rate 1% among 200,000;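 active = inhibition above the campaign mean inhibition of all tested compounds plus 3 SD, cut at about 20% in these data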
Target sequence (P25929 whole entry, looked up): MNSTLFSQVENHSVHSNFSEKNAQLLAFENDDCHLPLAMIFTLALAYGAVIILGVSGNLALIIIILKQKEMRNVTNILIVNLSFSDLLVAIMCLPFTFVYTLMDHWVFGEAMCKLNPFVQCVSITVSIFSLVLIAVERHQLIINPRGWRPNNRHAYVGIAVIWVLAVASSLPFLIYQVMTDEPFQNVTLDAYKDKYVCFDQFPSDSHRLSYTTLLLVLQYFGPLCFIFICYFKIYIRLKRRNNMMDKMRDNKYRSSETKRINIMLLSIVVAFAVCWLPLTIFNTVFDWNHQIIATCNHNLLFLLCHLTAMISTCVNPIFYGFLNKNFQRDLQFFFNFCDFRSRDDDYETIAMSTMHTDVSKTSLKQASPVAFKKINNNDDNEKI
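material = HEK293 cells with Y1 receptor plus CNG channel | also added = NPY 25 nM then isoproterenol 1 µM plus Ro 20-1724 25 µM | schedule = dye 3 h, compound 60 min room temperature, stimulation 45 min | measured by = membrane potential fluorescence | benchmarks = high control isoproterenol alone, low control NPY with isoproterenol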
EP2 antag – inhibitors of human EP2 prostaglandin E2 receptor; hit rate 0.52% among 260,000; C6 glioma cells expressing human EP2, cAMP TR-FRET; cells stimulated with saturating PGE2; P43116; inhibition, % at 25 µM;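 active = percent inhibition above 40 after rounding to a whole number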;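 also: rat C6 glioma host cells with rolipram phosphodiesterase inhibitor present; the protocol text gives 20 µM as final concentration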
NPY1 pot ag – potentiates or activates human NPY-Y1 receptor | NPY-Y1 expressing cells, potentiator/agonist activation | P25929 | AID 1304 | hit rate 0.37% among 220,000 | activation, % at 3.6 µM; in the data active = activation above about 33%, passing the limit was not always enough;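 also: cells stimulated with NPY at EC10 then isoproterenol at EC100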
EP2 mod – EP2 receptor (human) modulation; P43116; EP2-expressing cells, cAMP HTRF FRET, PGE2 co-stimulation; induction, % at 25 µM; hit rate 0.83% among 260,000; AID 940;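 active = compounds whose cAMP rise, as percent of the full-agonist control response, exceeds 60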;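 also: rat C6 glioma line stably carrying human EP2 under a CMV promoter; the protocol text gives 20 µM as final concentration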
Hits are given with their value; – = inactive; · = no result given; ! = not active in a repeat.

SMILES | NPY2 pot ag | NPY Y2 blocker | NPY-Y1 antag | EP2 antag | NPY1 pot ag | EP2 mod
COc1ccccc1OCc1nnc(SCC(=O)N2CCCC(C)C2)n1C (stereo not drawn) | · | · | · | – | · | –
CC(C)CSc1nc2c(c(=O)[nH]c(=O)n2C)n1CCc1ccccc1 | – | – | – | – | – | –
O=S(=O)(Nc1nccs1)c1cc(Cl)ccc1Cl | – | – | – | – | – | 61.3
CC1=C/C(=N\OS(=O)(=O)c2ccccc2)C(C(C)C)=CC1=O | 31 | – | – | – | – | –
O=C(NC1CCCCC1)c1cc(S(=O)(=O)N2CCCCC2)c(Cl)cc1Cl | · | · | · | – | · | –
Clc1ccc(CN2C3=NCCN3c3ccccc32)cc1Cl | – | 18 | 39 | – | – | –
COc1cccc2c1C(=N)c1c(O)c3c(c(O)c1C2=O)C[C@](O)(C(C)=O)C[C@@H]3O[C@@H]1C[C@H](N)[C@@H](O)[C@H](C)O1 | · | · | · | 128.2 | · | –
CC(C)n1c(=O)n(CC(=O)NC2CC2)c2cccnc21 | · | · | · | – | · | –
CC(C)CC(=O)/C(=C\c1ccc(Cl)cc1Cl)n1cncn1 | – | – | – | 52 | – | –
COc1ccc(S(=O)(=O)N2CCCC(C(=O)NC3CCCC3)C2)cc1 (stereo not drawn) | · | · | · | – | · | –
CN1CCc2c(sc3c2C(=O)NC(c2ccc4c(c2)OCO4)N3)C1 (stereo not drawn) | · | · | · | 40.6 | · | ·
COC(=O)c1scc(C)c1N/N=C(\C)c1ccc(F)cc1 | – | – | – | – | – | 60.6
COc1ccc(C2CCN(Cc3nnnn3C(C)(C)C)CC2)cc1 | · | · | · | · | · | –
Cc1cc2cc(C)c(SCC(=O)NCc3ccc4c(c3)OCO4)nc2cc1C | · | · | · | – | · | 85
CCn1c(SCC(=O)c2ccc(OC)cc2)nnc1-c1ccncc1 | · | · | · | – | · | –
O=C(Nc1ccc(S(=O)(=O)Nc2ccc(F)cc2)cc1)c1ccc(CN2CCOCC2)cc1 | – | · | – | – | – | –
Nc1nc2c(Cl)c(Cl)ccc2s1 | · | · | · | 60.5 | · | –
c1ccc(C[n+]2cccc(-c3cc4ccccc4[nH]3)c2)cc1 | · | · | · | 59 | · | –
CCc1nnc(NC(=O)CSc2nc(-c3ccccc3)nc3c(C)cccc23)s1 | · | · | · | – | · | –
CCN(NC(=O)C(O)(c1ccc(F)cc1)c1ccc(F)cc1)C(=O)c1ccccc1 | – | 25.1 | 23.4 | – | – | –
Oc1cc(-c2ccccc2)c2ccccc2c1 | – | – | – | – | – | 60.7
O=C(Nc1ccc2c(c1)Cc1ccccc1-2)[C@@H]1[C@H](C(=O)O)[C@]2(Cl)C(Cl)=C(Cl)[C@@]1(Cl)C2(Cl)Cl | · | · | · | 42 | · | –
CCC(=O)Nc1nc2c(Cl)c(Cl)ccc2s1 | · | · | · | 66.8 | · | –
CN(C(=O)c1ccc2c(c1)SC1=NS(=O)(=O)CCN12)C(c1ccccc1)c1ccccc1 | – | 22 | 37 | – | – | –
O=C(CSc1nnc(-c2ccccc2Br)o1)N1CCCc2ccccc21 | · | · | · | – | · | –
SMILES | NPY2 pot ag | NPY Y2 blocker | NPY-Y1 antag | EP2 antag | NPY1 pot ag | EP2 mod
CCOc1ccc(C(=O)O)cc1C1C2=C(CCCC2=O)NC2=C1C(=O)CCC2 | · | · | · | – | · | –
COCCCN1C(=O)C(O)=C(C(=O)c2cccs2)C1c1ccccc1F (stereo not drawn) | · | · | · | – | · | –
CCOc1cc(-c2nn3cnnc3s2)cc(OCC)c1OCC | – | – | – | – | – | 61
Cc1cccc(-c2nc3ccccc3c(=O)n2NC(=S)N(C)C)c1 | – | – | – | – | – | –
Cc1ccc(SCc2[nH]nc3c2C(c2ccc(C)o2)C(C#N)=C(N)O3)cc1 (stereo not drawn) | – | 79 | 120 | – | – | –
CCOC(=O)c1sc2ccccc2c1OC(=O)c1ccccc1 | – | – | – | – | – | 65
O=C1c2ccccc2C(=O)N1CCCCCc1nc(-c2ccccc2)no1 | – | – | 21.6 | – | – | –
COc1cc(CNC(=O)C2CCCN(c3nc4ccccc4n3C)C2)cc(OC)c1 (stereo not drawn) | · | · | · | – | · | –
CC(C)N(CCC(=O)c1ccc2ccccc2c1)Cc1ccccc1 | · | · | · | 76.1 | · | –
CC1CCN(c2nc(N3CCCCC3)nc(N3CCCCC3)n2)CC1 | – | · | – | – | – | –
COCCn1nnnc1CN(Cc1ccc(OC)cc1)Cc1cc2c(C)ccc(C)c2[nH]c1=O | · | · | · | – | · | –
COc1ccc(S(=O)(=O)N(Cc2cc3cc(C)ccc3[nH]c2=O)C2CCCC2)cc1 | · | · | · | – | · | –
